Source: ChEMBL document CHEMBL5634197, “Structural Evaluations of a Selective Human STINGA230 Agonist and Its Use in Macrophage Immunotherapies” (ACS Med Chem Lett, 2024)
Active and inactive are the calls of the source. No cut-off for these calls is given here.

What was measured:
[1] = Agonist activity at N-terminal his/SUMO tagged STING A230 in human THP-1 cells transfected with ISRE reporter assessed as increase in cGAMP-induced ISRE activation incubated for 48 hrs by luminescence based analysis; assay type: cell-based
THP-1 [2] = experiment: Upregulation of MX1 expression in human THP-1 cells at 50 uM measured after 6 hrs by RT-qPCR analysis; assay type: functional, cell-based
Method in brief: (§1)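 THP-1 cells, which carry homozygous STING HAQ, were treated for 6 h with vehicle or the agonist at 50 μM. Cells were then harvested, and MX1 and OAS1 expression was measured by RT-qPCR.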

THP-1 [3] = experiment: Upregulation of OAS1 expression in human THP-1 cells at 50 uM measured after 6 hrs by RT-qPCR analysis; assay type: functional, cell-based; method in brief: as §1
Macrophage [4] = experiment: Upregulation of MX1 expression in human Primary macrophage measured after 6 hrs by RT-qPCR analysis; assay type: functional, cell-based
Method in brief: (§2)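 CD14+ monocytes from 3 healthy donors with STING G230 alleles were differentiated into macrophages with M-CSF. Cells were transduced with FG12-EF1p-EGFRt-p2A-STINGA230 lentivirus, mock-transduced or left untransduced. Three days after transduction they were stimulated for 6 h with DMSO vehicle or the agonist, and MX1 and IRF7 expression was measured by RT-qPCR.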

Macrophage [5] = experiment: Upregulation of IRF7 expression in human Primary macrophage measured after 6 hrs by RT-qPCR analysis; assay type: functional, cell-based; method in brief: as §2
[6] = Upregulation of MX1 expression in human Primary macrophage transduced with lentivirus FG12-EFlp-EGFRt-p2A-STING A230 assessed as fold change measured after 6 hrs by RT-qPCR analysis; assay type: functional; method in brief: as §2
[7] = Upregulation of IRF7 expression in human Primary macrophage transduced with lentivirus FG12-EFlp-EGFRt-p2A-STING A230 assessed as fold change measured after 6 hrs by RT-qPCR analysis; assay type: functional; method in brief: as §2
PBMC = experiment: Induction of MX1 gene expression in human PBMC cells harbouring STING A230 allele at 50 uM measured after 6 hrs by RT-qPCR analysis; assay type: functional, cell-based
Method in brief: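 Primary PBMCs from 15 independent healthy donors were exposed to 50 μM agonist for 6 h. The 2′,3′-cGAMP comparator was given at 1 μg/mL. Cells were then harvested, and MX1 expression was measured by RT-qPCR. Values come from the donor carrying the STINGA230 allele.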

[8] = Homo sapiens, THP-1, 48 h, read-out: EC50

Compound	EC50 ([1]; thp-1)	other results
COC(=O)CSc1nnc2c3c(C)c(Br)sc3ncn12		EC50 [1, 8]: 11.4 µM
COC(=O)CSc1nnc2c3c4c(sc3ncn12)CCCC4	Not Active	
COCc1sc2ncn3c(SCC(=O)OC)nnc3c2c1C		EC50 [1, 8]: 23.2 µM
COC(=O)COc1nnc2c3c(C)c(C)sc3ncn12	Not Active	
COC(=O)CSc1nnc2c3c(C)c(C)sc3ncn12		EC50 [1, 8]: 5.71 µM; Activity (THP-1 [2]): Active; Activity (THP-1 [3]): Active; Activity (Macrophage [4]): inactive; Activity (Macrophage [5]): inactive; fold change (FC) [6]: 10; fold change (FC) [7]: 5; Activity (PBMC): Active
Cc1sc2ncn3c(Sc4nnn[nH]4)nnc3c2c1C	Not Active	
COC(=O)CSc1nnc2c3c(C)c(C)n(C)c3ncn12	Not Active	
COC(=O)CCc1nnc2c3c(C)c(C)sc3ncn12	Not Active	
COC(=O)CSc1nnc2c3c(C)c(C)oc3ncn12	Not Active	
COC(=O)CSc1nnc2c3c(C)c(C)sc3ccn12	Not Active	
COC(=O)Cc1nnc2c3c(C)c(C)sc3ncn12	Not Active	
COC(=O)CCSc1nnc2c3c(C)c(C)sc3ncn12	Not Active	
CCOC(=O)CSc1nnc2c3c(C)c(C)sc3ncn12		EC50 [1, 8]: 8.8 µM
CCc1cc2c(ncn3c(SCC(=O)OC)nnc23)s1		EC50 [1, 8]: 6.9 µM
COC(=O)CSc1nnc2c3c(C)c(C)sc3nc(C)n12	Not Active	
COC(=O)C[S+]([O-])c1nnc2c3c(C)c(C)sc3ncn12 (configuration not stated)	Not Active	
COC(=O)CSc1ncc2c3c(C)c(C)sc3ncn12	Not Active	
Cc1sc2ncn3c(SCC(=O)OC(C)(C)C)nnc3c2c1C	Not Active	
COC(=O)CSc1nnc2c3c4c(sc3ncn12)CCC4		EC50 [1, 8]: 7.3 µM
COCc1c(C)sc2ncn3c(SCC(=O)OC)nnc3c12	Not Active	
COC(=O)CSc1nnc2c3ccsc3ncn12	Not Active	
COC(=O)CNC(=O)n1cnc2sc(C)c(C)c2c1=O	Not Active	
Cc1sc2ncn3c(SC4CCOC4=O)nnc3c2c1C (configuration not stated)	Not Active	
COC(=O)CSc1nnc2c3cc(OC)c(OC)cc3ncn12	Not Active	
Cc1sc2ncn3c(SCC(=O)OC(C)C)nnc3c2c1C		EC50 [1, 8]: 13.4 µM
